Assay results gathered from unrelated publications.
Protocols differ between the studies behind these lines.
Observed: microbial growth

Compound | organism | assay | system | conditions | MIC
COc1cc(-c2cc(=O)c3c(O)cc(O)cc3o2)ccc1O | Helicobacter pylori | broth dilution |  |  | 3.9 µg/mL
Oc1ccc(-c2nc(-c3ccc(Oc4ccccc4)cc3)no2)cc1 | Bacillus cereus | broth dilution | ATCC13061 |  | 2 µg/mL
C[C@@H](O)[C@H]1C(=O)N2C(C(=O)O)=C(S[C@@H]3CN[C@H](C(=O)N(C)C)C3)[C@H](C)[C@H]12 | Salmonella enterica | broth dilution | ENTERITIDIS | clinical isolate | ≤ 0.5 µg/mL
CO/N=C(\C(=O)N[C@@H]1C(=O)N2C(C(=O)O)=C(CSc3nc(=O)c(=O)[nH]n3C)CS[C@H]12)c1csc(N)n1 | Salmonella enterica |  | F98, TYPHIMURIUM | 20 h, pH 5.5 | 0.25 µg/mL
O=C1NC(=S)S/C1=C\c1ccc(-c2ccc(N(c3ccccc3)c3ccccc3)cc2)cc1 | Bacillus cereus | broth dilution | ATCC10876 |  | 1000 µg/mL
O=C(Nc1ncc([N+](=O)[O-])s1)c1cccnc1F | Helicobacter pylori | broth dilution | 26695 | 27 h | 3.7 µM
O=C(O)CN1C(=O)/C(=C/c2ccc(-c3ccc(N(c4ccccc4)c4ccccc4)cc3)cc2)SC1=S | Bacillus cereus | broth dilution | ATCC10876 |  | 7.8 µg/mL
CC1(C)S[C@@H]2[C@H](NC(=O)[C@H](N)c3ccccc3)C(=O)N2[C@H]1C(=O)O | Salmonella enterica |  | F98, TYPHIMURIUM | 20 h, pH 7 | 2 µg/mL
O=C1NC(=S)S/C1=C\c1c2ccccc2c(-c2ccc(N(c3ccccc3)c3ccccc3)cc2)c2ccccc12 | Bacillus cereus | broth dilution | ATCC10876 |  | > 1000 µg/mL
CCN1CCN(c2cc3c(cc2F)c(=O)c(C(=O)O)cn3C2CC2)CC1 | Salmonella enterica |  | ENTERITIDIS | 20 h, pH 7.2 | 0.0625 µg/mL
O=C(O)CN1C(=O)/C(=C/c2ccc(-c3ccc(N(c4ccccc4)c4ccccc4)cc3)cc2)NC1=S | Bacillus cereus | broth dilution | ATCC10876 |  | 125 µg/mL
Cc1cc(NS(=O)(=O)c2ccc(N)cc2)no1 | Salmonella enterica |  |  | 20 h, pH 7.2 | 64 µg/mL
O=C(Nc1ncc([N+](=O)[O-])s1)c1ccncc1 | Helicobacter pylori | broth dilution | 26695 | 27 h | 16 µM
